ChEMBL document CHEMBL4130485, “Inhibitors of Yellow Fever Virus replication based on 1,3,5-triphenyl-4,5-dihydropyrazole scaffold: Design, synthesis and antiviral evaluation” (Eur J Med Chem, 2017)
The source made the active and inactive calls. The calls are words filed in the database; no cut-off is given here.

Key:
[1] = Selectivity index, ratio of CC50 for bovine MDBK cells to EC50 for Bovine viral diarrhea virus NADL ATCC VR 534; assay type: toxicity; conditions: cattle, read-out: Ratio CC50/EC50
In short: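 Selectivity index calculated as MDBK CC50 divided by BVDV EC50, both by MTT.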

[2] = tested on: Human alphaherpesvirus 1; experiment: Antiviral activity against Human herpesvirus 1 KOS ATCC VR 1493 infected in African green monkey Vero 76 cells assessed as protection against virus-induced cytopathic effect after 3 days by crystal violet staining-based plaque reduction assay; assay type: functional, organism-based; conditions: Human alphaherpesvirus 1, KOS, Vero 76, 72 h
[3] = Cytotoxicity against African green monkey Vero 76 cells assessed as decrease in cell viability after 5 days by MTT assay; assay type: cell-based; conditions: chlorocebus sabaeus
[4] = tested on: Human immunodeficiency virus 1; experiment: Antiviral activity against HIV1 3B infected in human MT4 cells assessed as protection against virus-induced cytopathic effect after 4 days by MTT assay; assay type: functional, organism-based; conditions: Human immunodeficiency virus 1, 3B, MT4, 96 h
In short: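 MT-4 cells (1×10^4/well) in RPMI with serial compound dilutions, infected with 100 CCID50 HIV-1 (m.o.i. 0.01). Viability read by MTT after 4 days at 37 °C. EC50 for 50% protection from cytopathicity obtained by linear regression versus untreated controls; mean of three determinations.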

[5] = tested on: Human orthopneumovirus; experiment: Antiviral activity against Human respiratory syncytial virus A2 ATCC VR 1540 infected in African green monkey Vero 76 cells assessed as protection against virus-induced cytopathic effect after 5 days by crystal violet staining-based plaque reduction assay; assay type: functional, organism-based; conditions: ATCC VR 1540, Vero 76, 120 h
[6] = Cytotoxicity against golden hamster BHK21 cells assessed as decrease in cell viability after 72 hrs by MTT assay; assay type: cell-based, Mesocricetus auratus, BHK-21
In short: (§1)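 Uninfected MDBK (6×10^5 cells/mL, 10% horse serum) or BHK (1×10^6 cells/mL, 10% FBS) cells in MEM-Earle with serial compound dilutions at 37 °C, 5% CO2, run in parallel with the antiviral assays. Viability read by MTT after 72 h. CC50 by linear regression; mean of three determinations.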

[7] = Selectivity index, ratio of CC50 for African green monkey Vero 76 cells to EC50 for Human coxsackievirus B5 Faulkner; assay type: toxicity; conditions: read-out: Ratio CC50/EC50
In short: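 Selectivity index calculated as Vero 76 CC50 (MTT) divided by CVB-5 plaque-reduction EC50.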

[8] = tested on: Vaccinia virus; experiment: Antiviral activity against Vaccinia virus Lister ATCC VR 1549 infected in African green monkey Vero 76 cells assessed as protection against virus-induced cytopathic effect after 3 days by crystal violet staining-based plaque reduction assay; assay type: functional, organism-based; conditions: Orthopoxvirus vaccinia, ATCC VR 1549, Vero 76, 72 h
[9] = Cytotoxicity against African green monkey Vero 76 cells assessed as decrease in cell viability after 48 to 96 hrs by MTT assay; assay type: cell-based; conditions: chlorocebus sabaeus
In short: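 Vero 76 cells seeded at 5×10^5 cells/mL in D-MEM with 10% FBS and incubated with serial compound dilutions at 37 °C, 5% CO2. Viability read by MTT after 48–96 h. CC50 by linear regression versus untreated controls.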

[10] = tested on: West Nile virus; experiment: Antiviral activity against West Nile virus clinical isolate infected in golden hamster BHK21 cells assessed as protection against virus-induced cytopathic effect after 3 to 4 days by MTT assay; assay type: functional, organism-based; conditions: BHK-21
In short: (§2)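 BHK-21 cells (MDBK for BVDV) seeded at 5×10^4 (BHK) or 3×10^4 (MDBK) cells/well and grown overnight to confluence. Infected at m.o.i. 0.01 in maintenance MEM-Earle with 0.5% inactivated FBS. Serial compound dilutions added 2 h later (final 100, 20, 4, 0.8 µM; DMSO ≤0.1%). Viability read by MTT after 3–4 days at 37 °C. EC50 obtained by linear regression against untreated controls; mean of three determinations.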

[11] = tested on: Yellow fever virus; experiment: Antiviral activity against Yellow fever virus 17D vaccine (Stamaril Pasteur J07B01) infected in golden hamster BHK21 cells assessed as protection against virus-induced cytopathic effect after 3 to 4 days by MTT assay; assay type: functional, organism-based; conditions: BHK-21; in short: as §2
[12] = tested on: Mammalian orthoreovirus 1; experiment: Antiviral activity against Reovirus 1 infected in golden hamster BHK21 cells assessed as protection against virus-induced cytopathic effect after 3 to 4 days by MTT assay; assay type: functional, organism-based; conditions: Mammalian orthoreovirus 1, BHK-21; in short: as §2
[13] = tested on: dengue virus type 2; experiment: Antiviral activity against Dengue virus type 2 clinical isolate infected in golden hamster BHK21 cells assessed as protection against virus-induced cytopathic effect after 3 to 4 days by MTT assay; assay type: functional, organism-based; conditions: BHK-21; in short: as §2
[14] = tested on: Vesicular stomatitis Indiana virus; experiment: Antiviral activity against Vesicular stomatitis virus Indiana ATCC VR 158 infected in African green monkey Vero 76 cells assessed as protection against virus-induced cytopathic effect after 2 days by crystal violet staining-based plaque reduction assay; assay type: functional, organism-based; conditions: ATCC VR 158, Vero 76, 48 h
[15] = tested on: Bovine viral diarrhea virus 1; experiment: Antiviral activity against Bovine viral diarrhea virus NADL ATCC VR 534 infected in bovine MDBK cells assessed as protection against virus-induced cytopathic effect after 3 to 4 days by MTT assay; assay type: functional, organism-based, Bovine viral diarrhea virus 1-NADL; conditions: Bovine viral diarrhea virus isolates and strains, ATCC VR 534, MDBK; in short: as §2
[16] = Cytotoxicity against human MT4 cells assessed as decrease in cell viability after 96 hrs by MTT assay; assay type: cell-based
In short: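 Exponentially growing MT-4 cells seeded at 1×10^5 cells/mL in RPMI-1640 with 10% FBS and incubated with serial compound dilutions at 37 °C, 5% CO2. Viability read by MTT after 96 h. CC50 by linear regression versus untreated controls.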

[17] = Selectivity index, ratio of CC50 for golden hamster BHK21 cells to EC50 for Yellow fever virus 17D; assay type: toxicity; conditions: read-out: Ratio CC50/EC50
In short: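 Selectivity index calculated as BHK-21 CC50 divided by YFV EC50, both from MTT assays.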

[18] = tested on: Yellow fever virus; experiment: Potency index, ratio of azauridine EC50 to compound EC50 for Yellow fever virus 17D vaccine (Stamaril Pasteur J07B01); assay type: functional
[19] = Cytotoxicity against bovine MDBK cells assessed as decrease in cell viability after 72 hrs by MTT assay; assay type: cell-based, Bos taurus; conditions: cattle; in short: as §1
[20] = Antiviral activity against Human enterovirus B Faulkner ATCC VR 185 infected in African green monkey Vero 76 cells assessed as protection against virus-induced cytopathic effect after 3 days by crystal violet staining-based plaque reduction assay; assay type: functional, cell-based; conditions: Faulkner ATCC VR 185, Vero 76, 72 h
[21] = tested on: Enterovirus C; experiment: Antiviral activity against Enterovirus C Sabin […] infected in African green monkey Vero 76 cells assessed as protection against virus-induced cytopathic effect after 2 days by crystal violet staining-based plaque reduction assay; assay type: functional, organism-based; conditions: Vero 76, 48 h
[22] = tested on: Yellow fever virus; conditions: Yellow fever virus 17D; vaccine (Stamaril Pasteur J07B01); at 20 µM
[23] = tested on: Yellow fever virus; experiment: Antiviral activity against Yellow fever virus 17D vaccine (Stamaril Pasteur J07B01) infected in golden hamster BHK21 cells assessed as protection against virus-induced cytopathic effect at 20 uM pretreated for 2 hrs followed by viral infection and measured after 24 to 36 hrs post infection by MTT assay; assay type: functional, organism-based
In short: (§3)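 Confluent BHK-21 monolayers inoculated at room temperature with YFV 17-D at 1 PFU/cell, adsorbed 60 min and washed. Compound at 20 µM (test) or 90 µM (6-azauridine reference) added 2 h before infection, during the 2 h infection, or in 2-h windows from 0 to 10 h p.i. Wells washed, refed until 10 h, CPE scored at 24–36 h p.i. Cells frozen and titred by plaque assay.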

[24] = tested on: Yellow fever virus; experiment: Antiviral activity against Yellow fever virus 17D vaccine (Stamaril Pasteur J07B01) infected in golden hamster BHK21 cells assessed as protection against virus-induced cytopathic effect at 90 uM pretreated for 2 hrs followed by viral infection and measured after 24 to 36 hrs post infection by MTT assay; assay type: functional, organism-based; in short: as §3

Compound | EC50 [2] [µM] | CC50 at 120 h [3] [µM] | EC50 [4] [µM] | EC50 [5] [µM] | CC50 at 72 h [6] [µM] | EC50 [8] [µM] | CC50 [9] [µM] | EC50 [10] [µM] | EC50 [11] [nM] | EC50 [12] [µM] | EC50 [13] [µM] | EC50 [14] [µM] | EC50 [15] [µM] | CC50 at 96 h [16] [µM] | selectivity ratio [17] | Ratio EC50 [18] | CC50 at 72 h [19] [µM] | EC50 [20] [µM] | EC50 [21] [µM] | also measured
NS(=O)(=O)c1ccc(N2N=C(c3ccc(OCc4ccccc4)cc3)CC2c2cccc(F)c2)cc1 (configuration not stated) | > 90 | 25 | > 65 | > 25 | 9 to 11 | > 90 | 90 | > 11 | 2000 | > 9 | > 11 | > 90 | 10 | 65 | 5.5 | 10 | 15 | 8.5 | > 90 | selectivity ratio [1]: 1.5; selectivity ratio [7]: 10.6
NS(=O)(=O)c1ccc(N2N=C(c3ccc(OCc4ccccc4)cc3)CC2c2ccccc2)cc1 (configuration not stated) | > 100 | – | > 100 | > 100 | 80 to 84 | > 100 | > 100 | > 80 | 2200 | > 84 | > 80 | > 100 | > 72 | > 100 | 36.4 | 10 | 72 | > 100 | > 100 | inhibition [22]: Active; inhibition [23]: Active
Cc1ccc(C2CC(c3ccc(Oc4ccccc4)cc3)=NN2c2ccc(S(N)(=O)=O)cc2)cc1 (configuration not stated) | > 86 | 20 | > 7.2 | > 20 | 8 to 9 | > 86 | 86 | > 9 | 1800 | > 8 | > 9 | > 86 | > 21 | 7.2 | 5 | 10 | 21 | > 86 | > 86 | –
O=c1cnn([C@@H]2O[C@H](CO)[C@@H](O)[C@H]2O)c(=O)[nH]1 [6-AZAURIDINE] | – | – | – | 40 | > 100 | – | 16 | – | 20000 | 18 | – | – | – | – | > 5 | – | – | – | – | Activity [24]: Active
NS(=O)(=O)c1ccc(N2N=C(c3ccc(OCc4ccccc4)cc3)CC2c2ccccc2F)cc1 (configuration not stated) | > 100 | – | > 39 | > 100 | 90 to 92 | > 100 | > 100 | > 90 | 1800 | > 92 | > 90 | > 100 | 52 | 39 | 50 | 10 | > 100 | > 100 | > 100 | selectivity ratio [1]: > 1.9; inhibition [22]: Active; inhibition [23]: Active
Cc1ccccc1C1CC(c2ccc(Oc3ccccc3)cc2)=NN1c1ccc(S(N)(=O)=O)cc1 (configuration not stated) | > 90 | 14 | 13 | > 14 | 7 to 8 | > 90 | 90 | > 8 | 2200 | > 7 | > 8 | > 90 | > 16 | 36 | 3.6 | 10 | 16 | > 90 | > 90 | –
NS(=O)(=O)c1ccc(N2N=C(c3ccc(Oc4ccccc4)cc3)CC2c2ccccc2)cc1 (configuration not stated) | > 85 | 35 | 13 | > 35 | 11 to 13 | > 85 | 85 | > 13 | 2100 | > 11 | > 13 | > 85 | > 5 | 42 | 6.2 | 10 | 5 | 3.5 | > 85 | selectivity ratio [7]: 24.3
